Activity calls are given as the source filed them. No cut-off for these calls is given here.
Columns and labels:
[1] = system: Vaccinia virus; assay: Antiviral activity against Vaccinia virus infected in human lung fibroblast assessed as inhibition of virus-induced cytopathic effect at 0.32 to 100 uM; assay type: functional, organism-based; conditions: Orthopoxvirus vaccinia
[2] = system: Radical scavenging activity; assay: Antioxidant activity assessed as DPPH free radical scavenging activity at 100 uM after 20 mins by spectrophotometric analysis; assay type: functional
Method in brief: (§1)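 0.05 mM DPPH in absolute ethanol mixed with an equal volume of compound in DMSO (final 100 μM). Shaken and left 20 or 60 min, then absorbance read at 517 nm and percent activity calculated. Three replicates, averaged.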

[3] = system: HeLa; assay: Cytostatic activity against human HeLa cells after 3 days by coulter counter analysis; assay type: functional, cell-based; conditions: 72 h
Method in brief: (§2)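 300,000–500,000 cells/ml mixed 1:1 with compound dilutions and incubated at 37 °C for 2 days (L1210) or 3 days (CEM, HeLa). Cell number counted with a Coulter counter; HeLa trypsinized before counting.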

[4] = system: Human alphaherpesvirus 1; assay: Antiviral activity against HSV1 KOS infected in human lung fibroblast assessed as inhibition of virus-induced cytopathic effect at 0.32 to 100 uM; assay type: functional, organism-based
Method in brief: (§3)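 Confluent cell cultures were infected with 100 CCID50 of virus in the presence of test compound at 100, 40, 8, 1.6 and 0.32 μM. Cytopathic effect was scored once it was complete in untreated infected controls.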

[5] = system: Influenza B virus; assay: Antiviral activity against Influenza B virus infected in MDCK cells assessed as inhibition of virus-induced cytopathic effect at 0.32 to 100 uM; assay type: functional, organism-based
Method in brief: (§4)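 Confluent MDCK monolayers were infected in the presence of the compound at 100, 40, 8, 1.6 and 0.32 μM. Viral cytopathicity was scored once it was complete in untreated infected control cultures.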

[6] = system: Sindbis virus; assay: Antiviral activity against Sindbis virus infected in african green monkey Vero cells assessed as inhibition of virus-induced cytopathic effect at 0.32 to 100 uM; assay type: functional, organism-based; method in brief: as §3
[7] = system: Human immunodeficiency virus 1; assay: Antiviral activity against HIV1 3B infected in human CEM cells assessed as inhibition of virus-induced CEM giant cell formation at 0.32 to 100 uM after 4 days; assay type: functional, organism-based; conditions: CCRF-CEM
Method in brief: (§5)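 CEM cells (~3 × 10^5 cells/cm³) exposed to 100 CCID50/ml of virus and seeded into wells holding compound dilutions. Incubated 4 days at 37 °C, then giant cell formation examined microscopically.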

[8] = system: Coxsackievirus B4; assay: Antiviral activity against Coxsackievirus B4 infected in african green monkey Vero cells assessed as inhibition of virus-induced cytopathic effect at 0.32 to 100 uM; assay type: functional, organism-based; method in brief: as §3
[9] = system: Vesicular stomatitis virus; assay: Antiviral activity against VSV infected in human lung fibroblast assessed as inhibition of virus-induced cytopathic effect at 0.32 to 100 uM; assay type: functional, organism-based
[10] = system: Glycine max; assay: Inhibition of soybean LOX assessed as conversion of sodium linoleate to 13- hydroperoxylinoleic acid at 100 uM
[11] = system: Felid alphaherpesvirus 1; assay: Antiviral activity against Feline herpesvirus infected in feline CRFK cells assessed as inhibition of virus-induced cytopathic effect at 0.32 to 100 uM; assay type: functional, organism-based; method in brief: as §3
[12] = system: Radical scavenging activity; assay: Antioxidant activity assessed as DPPH free radical scavenging activity at 100 uM after 60 mins by spectrophotometric analysis; assay type: functional; method in brief: as §1
[13] = system: HCT-116; assay: Cytostatic activity against human HCT116 cells after 72 hrs by MTT assay; assay type: functional, cell-based; conditions: HCT-116, 72 h
Method in brief: (§6)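 Monolayers in DMEM with 10% FBS, 2 mM L-glutamine and penicillin/streptomycin, 37 °C, 5% CO2. Seeded at 1–3 × 10^4 cells/ml, then compound added in tenfold dilutions (10⁻⁸–10⁻⁴ M) for 72 h. MTT read at 570 nm; percent growth taken against time-zero and untreated controls. IC50 by linear regression; quadruplicate, at least two experiments.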

[14] = system: CCRF-CEM; assay: Cytostatic activity against human CEM cells after 3 days by coulter counter analysis; assay type: functional, cell-based; conditions: 72 h; method in brief: as §2
[15] = system: Influenza A virus; assay: Antiviral activity against Influenza A virus H1N1 infected in MDCK cells assessed as inhibition of virus-induced cytopathic effect at 0.32 to 100 uM; assay type: functional, organism-based; method in brief: as §4
[16] = Antioxidant activity assessed as inhibition of AAPH-induced linoleic acid lipid peroxidation by measuring conjugated diene hydroperoxide level; assay type: functional; set-up: concentration or dose not given beside the values; conditions: dose or concentration not given here
Method in brief: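 Linoleic acid sodium salt (10 μL of 16 mM) in 0.05 M phosphate buffer pH 7.4 at 37 °C. Oxidation started under air with 50 μL of 40 mM AAPH. Conjugated diene hydroperoxide formation followed as absorbance rise at 234 nm; control contains the same DMSO level. At least triplicate.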

[17] = system: L1210; assay: Cytostatic activity against mouse L1210 cells after 2 days by coulter counter analysis; assay type: functional, cell-based; conditions: L1210, 48 h; method in brief: as §2
[18] = system: Mammalian orthoreovirus 1; assay: Antiviral activity against Reovirus-1 infected in african green monkey Vero cells assessed as inhibition of virus-induced cytopathic effect at 0.32 to 100 uM; assay type: functional, organism-based; method in brief: as §3
[19] = system: Respiratory syncytial virus; assay: Antiviral activity against RSV infected in human cervix carcinoma cells assessed as inhibition of virus-induced cytopathic effect at 0.32 to 100 uM; assay type: functional, organism-based; method in brief: as §3
[20] = system: Human alphaherpesvirus 2; assay: Antiviral activity against HSV2 G infected in human lung fibroblast assessed as inhibition of virus-induced cytopathic effect at 0.32 to 100 uM; assay type: functional, organism-based; conditions: strain G; method in brief: as §3
[21] = system: Punta Toro virus; assay: Antiviral activity against Punta Toro virus infected in african green monkey Vero cells assessed as inhibition of virus-induced cytopathic effect at 0.32 to 100 uM; assay type: functional, organism-based; method in brief: as §3
[22] = system: MCF7; assay: Cytostatic activity against human MCF7 cells after 72 hrs by MTT assay; assay type: functional, cell-based; conditions: MCF7, 72 h; method in brief: as §6
[23] = system: Coxsackievirus B4; assay: Antiviral activity against Coxsackievirus B4 infected in human cervix carcinoma cells assessed as inhibition of virus-induced cytopathic effect at 0.32 to 100 uM; assay type: functional, organism-based; method in brief: as §3
[24] = system: Human respirovirus 3; assay: Antiviral activity against Parainfluenza virus 3 infected in african green monkey Vero cells assessed as inhibition of virus-induced cytopathic effect at 0.32 to 100 uM; assay type: functional, organism-based; method in brief: as §3
[25] = system: Vesicular stomatitis virus; assay: Antiviral activity against Vesicular stomatitis virus infected in human cervix carcinoma cells assessed as inhibition of virus-induced cytopathic effect at 0.32 to 100 uM; assay type: functional, organism-based
Method in brief: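 Confluent human cervix carcinoma (HeLa) cultures received 100 CCID50 of VSV together with the compound at 100, 40, 8, 1.6 or 0.32 μM. Cytopathicity was read at the point of full CPE in infected, untreated control wells.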

[26] = system: Feline coronavirus; assay: Antiviral activity against Feline coronavirus infected in feline CRFK cells assessed as inhibition of virus-induced cytopathic effect at 0.32 to 100 uM; assay type: functional, organism-based; method in brief: as §3
[27] = system: Influenza A virus; assay: Antiviral activity against Influenza A virus H3N2 infected in MDCK cells assessed as inhibition of virus-induced cytopathic effect at 0.32 to 100 uM; assay type: functional, organism-based; method in brief: as §4
[28] = system: Human immunodeficiency virus 2; assay: Antiviral activity against HIV2 ROD infected in human CEM cells assessed as inhibition of virus-induced CEM giant cell formation at 0.32 to 100 uM after 4 days; assay type: functional, organism-based; conditions: ISOLATE ROD, CCRF-CEM; method in brief: as §5
[29] = system: NCI-H460; assay: Cytostatic activity against human NCI-H460 cells after 72 hrs by MTT assay; assay type: functional, cell-based; conditions: NCI-H460, 72 h; method in brief: as §6

| Structure (SMILES) | inhibition [1] | Activity [2] | IC50 [3] | inhibition [4] | inhibition [5] | inhibition [6] | inhibition [7] | inhibition [8] | inhibition [9] | inhibition [10] | inhibition [11] | Activity [12] | IC50 [13] | IC50 [14] | inhibition [15] | inhibition [16] | IC50 [17] | inhibition [18] | inhibition [19] | inhibition [20] | further results |
| --- | --- | --- | --- | --- | --- | --- | --- | --- | --- | --- | --- | --- | --- | --- | --- | --- | --- | --- | --- | --- | --- |
| NNC(=O)NOCc1ccccc1 | inactive | 6% | > 250 µM | inactive | inactive | inactive | inactive | inactive | inactive | inactive | inactive | 14% | > 100 µM | > 250 µM | inactive | 36% | > 250 µM | inactive | inactive | inactive | inhibition [21]: inactive; IC50 [22]: > 100 µM; inhibition [23]: inactive; inhibition [24]: inactive; inhibition [25]: inactive; inhibition [26]: inactive; inhibition [27]: inactive; inhibition [28]: inactive; IC50 [29]: > 100 µM |
| CC(C)Cc1ccc(C(C)C(=O)NNC(=O)NO)cc1 (centres undefined) | inactive | 29% | 160 µM | inactive | inactive | inactive | inactive | inactive | inactive | 7% | inactive | 54% | > 100 µM | 205 µM | inactive | 20% | 108 µM | inactive | inactive | inactive | inhibition [21]: inactive; IC50 [22]: > 100 µM; inhibition [23]: inactive; inhibition [24]: inactive; inhibition [25]: inactive; inhibition [26]: inactive; inhibition [27]: inactive; inhibition [28]: inactive; IC50 [29]: > 100 µM |
| CC(C)Cc1ccc(C(C)C(=O)NNC(=O)NCc2ccccc2)cc1 (centres undefined) | inactive | inactive | 173 µM | inactive | inactive | inactive | inactive | inactive | inactive | inactive | inactive | inactive | 34 µM | 74 µM | inactive | 12% | 110 µM | inactive | inactive | inactive | inhibition [21]: inactive; IC50 [22]: 29 µM; inhibition [23]: inactive; inhibition [24]: inactive; inhibition [25]: inactive; inhibition [26]: inactive; inhibition [27]: inactive; inhibition [28]: inactive; IC50 [29]: 59 µM |
| CC(C)Cc1ccc(C(C)C(=O)NNC(=O)NCCc2ccccc2)cc1 (centres undefined) | inactive | inactive | ≥ 250 µM | inactive | inactive | inactive | inactive | inactive | inactive | inactive | inactive | inactive | 26 µM | 148 µM | inactive | 33% | 180 µM | inactive | inactive | inactive | inhibition [21]: inactive; IC50 [22]: 23 µM; inhibition [23]: inactive; inhibition [24]: inactive; inhibition [25]: inactive; inhibition [26]: inactive; inhibition [27]: inactive; inhibition [28]: inactive; IC50 [29]: 51 µM |
| CC(C)Cc1ccc(C(C)C(=O)NNC(=O)NC2CCCCC2)cc1 (centres undefined) | inactive | inactive | 69 µM | inactive | inactive | inactive | inactive | inactive | inactive | inactive | inactive | inactive | 28 µM | 53 µM | inactive | 33% | 30 µM | inactive | inactive | inactive | inhibition [21]: inactive; IC50 [22]: 19 µM; inhibition [23]: inactive; inhibition [24]: inactive; inhibition [25]: inactive; inhibition [26]: inactive; inhibition [27]: inactive; inhibition [28]: inactive; IC50 [29]: 35 µM |
| O=C(NNC(=O)n1nnc2ccccc21)NOCc1ccccc1 | inactive | 85% | > 250 µM | inactive | inactive | inactive | inactive | inactive | inactive | inactive | inactive | 85% | > 100 µM | > 250 µM | inactive | 31% | > 250 µM | inactive | inactive | inactive | inhibition [21]: inactive; IC50 [22]: > 100 µM; inhibition [23]: inactive; inhibition [24]: inactive; inhibition [25]: inactive; inhibition [26]: inactive; inhibition [27]: inactive; inhibition [28]: inactive; IC50 [29]: > 100 µM |
